{"source": "ChEMBL document CHEMBL1255300", "about": "“Pharmacodynamics of the antibacterial effect and emergence of resistance to tomopenem, formerly RO4908463/CS-023, in an in vitro pharmacokinetic model of Staphylococcus aureus infection” (Antimicrob Agents Chemother, 2008)", "format_in_all_cases": "functional", "key": {"[1]": {"test_system": "Staphylococcus aureus", "experiment": "Antibacterial activity against methicillin-resistant Staphylococcus aureus 33921 by broth dilution method", "outline": "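MIC by CLSI broth dilution, or by broth dilution in 10% Mueller-Hinton broth at nondoubling dilutions.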"}, "[2]": {"test_system": "Staphylococcus aureus", "experiment": "AUBKC (0 to 48 hrs) in methicillin-resistant Staphylococcus aureus 33815 infected in in vitro pharmacokinetic model at 1500 mg, iv every 8 hrs using 10^6 CFU/ml inoculum", "outline": "(§1)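 Single-compartment dilutional in vitro PK model at 37°C in 10% Mueller-Hinton broth, stirred, flow 132 ml/h. […] Inoculum 10^6 CFU/ml added 45 min before dosing, or 10^8 CFU/ml run overnight. Viable counts with β-lactamase neutralisation. AUBKC by log-linear trapezoidal rule, at least triplicate.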"}, "[3]": {"test_system": "Staphylococcus aureus", "experiment": "Antibacterial activity against methicillin-resistant Staphylococcus aureus 33827 infected in in vitro pharmacokinetic model assessed as reduction in viable count at 1500 mg, iv every 8 hrs measured after 36 hrs using 10^8 CFU/ml inoculum", "outline": "(§2)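 Single-compartment dilutional in vitro PK model, 10% Mueller-Hinton broth, 37°C, stirred, dilution 132 ml/h. […] Inoculum 10^6 CFU/ml (added 45 min pre-dose) or 10^8 CFU/ml (run overnight). Viable counts by spiral plating, beta-lactamase neutralization, detection limit 10^2 CFU/ml. At least triplicate.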"}, "[4]": {"test_system": "Staphylococcus aureus", "experiment": "Antibacterial activity against methicillin-resistant Staphylococcus aureus 33922 infected in in vitro pharmacokinetic model assessed as time required to 99% killing at 750 mg, iv every 8 hrs using 10^8 CFU/ml inoculum"}, "[5]": {"test_system": "Staphylococcus aureus", "experiment": "Antibacterial activity against methicillin-resistant Staphylococcus aureus 33827 infected in in vitro pharmacokinetic model assessed as time required to 99% killing at 750 mg, iv every 8 hrs using 10^8 CFU/ml inoculum", "outline": "as §2"}, "[6]": {"test_system": "Staphylococcus aureus", "experiment": "T>MIC for 4-log drop in count in methicillin-resistant Staphylococcus aureus 33922 in in vitro pharmacokinetic model after 24 hrs using 10^6 CFU/ml inoculum"}, "[7]": {"test_system": "Staphylococcus aureus", "experiment": "Antibacterial activity against methicillin-sensitive Staphylococcus aureus 5956 infected in in vitro pharmacokinetic model assessed as reduction in viable count at 1500 mg, iv every 8 hrs measured after 24 hrs using 10^6 CFU/ml inoculum"}, "[8]": {"test_system": "Staphylococcus aureus", "experiment": "AUBKC (0 to 24 hrs) in methicillin-sensitive Staphylococcus aureus 5956 infected in in vitro pharmacokinetic model at 1500 mg, iv every 8 hrs using 10^6 CFU/ml inoculum"}, "[9]": {"test_system": "Staphylococcus aureus", "experiment": "Antibacterial activity against methicillin-resistant Staphylococcus aureus 33921 in in vitro pharmacokinetic model assessed as viable count at 6 times of MIC", "outline": "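Preexposure population analysis: time-zero model samples plated on nutrient agar without drug and with drug at multiples of the 10% broth MIC. Growth reported as log CFU/ml, detection limit 2 log10.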"}, "[10]": {"test_system": "Staphylococcus aureus", "experiment": "T>MIC for static effect in methicillin-sensitive Staphylococcus aureus 5956 in in vitro pharmacokinetic model after 24 hrs using 10^6 CFU/ml inoculum"}, "[11]": {"test_system": "Staphylococcus aureus", "experiment": "Antibacterial activity against methicillin-resistant Staphylococcus aureus 33922 infected in in vitro pharmacokinetic model assessed as reduction in viable count at 1500 mg, iv every 8 hrs measured after 12 hrs using 10^8 CFU/ml inoculum"}, "[12]": {"test_system": "Staphylococcus aureus", "experiment": "Antibacterial activity against methicillin-sensitive Staphylococcus aureus 5956 infected in in vitro pharmacokinetic model assessed as reduction in viable count at 1500 mg, iv every 8 hrs measured after 12 hrs using 10^6 CFU/ml inoculum"}, "[13]": {"test_system": "Staphylococcus aureus", "experiment": "Antibacterial activity against methicillin-resistant Staphylococcus aureus 33820 infected in in vitro pharmacokinetic model assessed as reduction in viable count at 750 mg, iv every 8 hrs measured after 24 hrs using 10^6 CFU/ml inoculum", "outline": "(§3)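 Single-compartment dilutional in vitro PK model, 37°C, stirred, in 10% Mueller-Hinton broth. […] Inoculum 10^6 CFU/ml from a 24-h plate culture was added 45 min before dosing. Viable counts by spiral plating on nutrient agar with β-lactamase neutralization. Log change was taken from time 0; detection limit 10^2 CFU/ml; at least triplicate.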"}, "[14]": {"test_system": "Staphylococcus aureus", "experiment": "Antibacterial activity against methicillin-resistant Staphylococcus aureus 33815 infected in in vitro pharmacokinetic model assessed as reduction in viable count at 1500 mg, iv every 8 hrs measured after 24 hrs using 10^6 CFU/ml inoculum", "outline": "as §3"}, "[15]": {"test_system": "Staphylococcus aureus", "experiment": "Antibacterial activity against methicillin-resistant Staphylococcus aureus 33820 infected in in vitro pharmacokinetic model assessed as time required to 99.9% killing at 750 mg, iv every 8 hrs using 10^6 CFU/ml inoculum"}, "[16]": {"test_system": "Staphylococcus aureus", "experiment": "AUBKC (0 to 24 hrs) in methicillin-resistant Staphylococcus aureus 33922 infected in in vitro pharmacokinetic model at 750 mg, iv every 8 hrs using 10^6 CFU/ml inoculum", "outline": "as §1"}, "[17]": {"test_system": "Staphylococcus aureus", "experiment": "T>MIC for 4-log drop in count in methicillin-sensitive Staphylococcus aureus 5956 in in vitro pharmacokinetic model after 24 hrs using 10^6 CFU/ml inoculum", "outline": "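Dose-ranging: 7–13 simulated regimens per strain giving T>MIC of 0–100% (MIC from 10% MHB), at 106 or 10^8 CFU/ml as stated.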"}, "[18]": {"test_system": "Staphylococcus aureus", "experiment": "T>MIC for 1-log drop in count in methicillin-resistant Staphylococcus aureus 33829 in in vitro pharmacokinetic model after 24 hrs using 10^6 CFU/ml inoculum"}, "[19]": {"test_system": "Staphylococcus aureus", "experiment": "T>MIC for static effect in methicillin-resistant Staphylococcus aureus 33820 in in vitro pharmacokinetic model after 24 hrs using 10^6 CFU/ml inoculum"}, "[20]": {"test_system": "Staphylococcus aureus", "experiment": "T>MIC for 1-log drop in count in methicillin-resistant Staphylococcus aureus 33815 in in vitro pharmacokinetic model after 24 hrs using 10^8 CFU/ml inoculum"}, "[21]": {"test_system": "Staphylococcus aureus", "experiment": "Antibacterial activity against methicillin-sensitive Staphylococcus aureus 5956 infected in in vitro pharmacokinetic model assessed as reduction in viable count at 750 mg, iv every 8 hrs measured after 24 hrs using 10^6 CFU/ml inoculum"}, "[22]": {"test_system": "Staphylococcus aureus", "experiment": "AUBKC (0 to 48 hrs) in methicillin-resistant Staphylococcus aureus 33820 infected in in vitro pharmacokinetic model at 750 mg, iv every 8 hrs using 10^6 CFU/ml inoculum", "outline": "as §1"}, "[23]": {"test_system": "Staphylococcus aureus", "experiment": "T>MIC for 3-log drop in count in methicillin-resistant Staphylococcus aureus 33827 in in vitro pharmacokinetic model after 24 hrs using 10^8 CFU/ml inoculum"}, "[24]": {"test_system": "Staphylococcus aureus", "experiment": "Antibacterial activity against methicillin-sensitive Staphylococcus aureus 5956 infected in in vitro pharmacokinetic model assessed as time required to 99% killing at 750 mg, iv every 8 hrs using 10^6 CFU/ml inoculum"}, "[25]": {"test_system": "Staphylococcus aureus", "experiment": "Antibacterial activity against methicillin-resistant Staphylococcus aureus 33827 infected in in vitro pharmacokinetic model assessed as reduction in viable count at 1500 mg, iv every 8 hrs measured after 36 hrs using 10^6 CFU/ml inoculum", "outline": "as §2"}, "[26]": {"test_system": "Staphylococcus aureus", "experiment": "Antibacterial activity against methicillin-resistant Staphylococcus aureus 33921 infected in in vitro pharmacokinetic model assessed as reduction in viable count at 1500 mg, iv every 8 hrs measured after 36 hrs using 10^6 CFU/ml inoculum", "outline": "as §2"}, "[27]": {"test_system": "Staphylococcus aureus", "experiment": "T>MIC for 2-log drop in count in methicillin-resistant Staphylococcus aureus 33820 in in vitro pharmacokinetic model after 24 hrs using 10^6 CFU/ml inoculum"}}}
{"smiles": "C[C@@H](O)[C@H]1C(=O)N2C(C(=O)O)=C(S[C@H]3C[C@@H](C(=O)N4CC[C@H](NC(=O)CNC(=N)N)C4)N(C)C3)[C@H](C)[C@H]12", "note": "[TOMOPENEM]", "values": [{"measurement": "MIC", "setting": "[1]", "result": 0.5, "unit": "µg/mL"}, {"measurement": "AUBC", "setting": "[2]", "result": 12.5, "unit": "log10CFU/ml.hr"}, {"measurement": "log10CFU/ml", "setting": "[3]", "result": 6}, {"measurement": "Time", "setting": "[4]", "result": 12, "unit": "h"}, {"measurement": "Time", "setting": "[5]", "result": 12, "unit": "h"}, {"measurement": "fT>MIC", "setting": "[6]", "result": 21.5, "unit": "%"}, {"measurement": "log10CFU/ml", "setting": "[7]", "result": 4.4}, {"measurement": "AUBC", "setting": "[8]", "result": 22.7, "unit": "log10CFU/ml.hr"}, {"measurement": "log10CFU/ml", "setting": "[9]", "result": "< 2"}, {"measurement": "fT>MIC", "setting": "[10]", "result": 6, "unit": "%"}, {"measurement": "log10CFU/ml", "setting": "[11]", "result": 1.5}, {"measurement": "log10CFU/ml", "setting": "[12]", "result": 4.4}, {"measurement": "log10CFU/ml", "setting": "[13]", "result": 4.2}, {"measurement": "log10CFU/ml", "setting": "[14]", "result": 4.2}, {"measurement": "Time", "setting": "[15]", "result": 12, "unit": "h"}, {"measurement": "AUBC", "setting": "[16]", "result": 20.2, "unit": "log10CFU/ml.hr"}, {"measurement": "fT>MIC", "setting": "[17]", "result": 12.8, "unit": "%"}, {"measurement": "fT>MIC", "setting": "[18]", "result": 16.8, "unit": "%"}, {"measurement": "fT>MIC", "setting": "[19]", "result": 5.9, "unit": "%"}, {"measurement": "fT>MIC", "setting": "[20]", "result": 1, "unit": "%"}, {"measurement": "log10CFU/ml", "setting": "[21]", "result": 4.3}, {"measurement": "AUBC", "setting": "[22]", "result": 28.6, "unit": "log10CFU/ml.hr"}, {"measurement": "fT>MIC", "setting": "[23]", "result": 59.3, "unit": "%"}, {"measurement": "Time", "setting": "[24]", "result": 4, "unit": "h"}, {"measurement": "log10CFU/ml", "setting": "[25]", "result": 4}, {"measurement": "log10CFU/ml", "setting": "[26]", "result": 4.2}, {"measurement": "fT>MIC", "setting": "[27]", "result": 14.5, "unit": "%"}]}
